This is a sample that favours compounds with a hit; in the whole collection about 1.8% have one here.
PAD4 inh – blocks human protein arginine deiminase 4; inhibition, % at 6.36 µM; actives 0.41% (n = 330,000); Q9UM07; recombinant PAD4, RCA probe fluorescence polarization;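 active means percent inhibition above a cutoff equal to the mean of all tested compounds plus 3 SD, cut at about 15% in these data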
Target sequence (Q9UM07 whole entry, looked up): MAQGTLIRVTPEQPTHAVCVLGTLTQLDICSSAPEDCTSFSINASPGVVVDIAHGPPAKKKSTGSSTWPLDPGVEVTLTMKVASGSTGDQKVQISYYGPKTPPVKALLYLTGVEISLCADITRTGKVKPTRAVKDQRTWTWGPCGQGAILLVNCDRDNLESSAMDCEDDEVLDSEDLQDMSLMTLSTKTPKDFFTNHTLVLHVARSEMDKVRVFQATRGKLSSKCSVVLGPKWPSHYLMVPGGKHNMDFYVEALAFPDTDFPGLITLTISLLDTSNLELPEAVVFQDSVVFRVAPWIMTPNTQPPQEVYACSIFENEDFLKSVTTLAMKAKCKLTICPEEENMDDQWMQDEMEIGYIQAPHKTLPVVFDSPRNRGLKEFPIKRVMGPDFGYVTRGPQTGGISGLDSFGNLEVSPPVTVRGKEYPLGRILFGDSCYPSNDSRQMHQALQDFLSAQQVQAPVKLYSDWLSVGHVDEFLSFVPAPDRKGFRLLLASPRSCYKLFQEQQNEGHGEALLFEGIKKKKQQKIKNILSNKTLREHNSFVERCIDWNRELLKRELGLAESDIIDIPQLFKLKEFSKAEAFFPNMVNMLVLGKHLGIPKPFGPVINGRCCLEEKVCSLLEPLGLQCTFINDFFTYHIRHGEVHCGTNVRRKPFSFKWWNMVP
Fh CTSL1 inh – blocks F. hepatica cathepsin L1 in PFM18AAP counter-screen; recombinant F. hepatica cathepsin L1, Z-Leu-Arg-MCA fluorescence; inhibition, % at 5.96 µM; actives 0.49% (n = 300,000);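 active means inhibition above the mean of all tested compounds plus 3 SD, set per screening campaign, cut at about 17% in these data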
GSTO1 inh – GSTO1 inhibition, counter-screen for RBBP9 inhibitors. P78417. recombinant GSTO1, activity-based probe fluorescence polarization. inhibition, % at 5.96 µM. actives 1.1% (n = 300,000). AID 1974;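 active means inhibition above the campaign mean inhibition plus 3 SD, cut at about 35% in these data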
Apaf1 inhib – inhibitors of human Apaf-1 apoptosome. reconstituted apoptosome caspase-3 activity, DEVD-Rh110 fluorescence. actives 0.71% (n = 330,000). inhibition, % at 20 µM. O14727. AID 489030; active means inhibition of at least 40% at 20 µM
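System: reconstituted apoptosome with Apaf-1, cytochrome c, caspase-9, procaspase-3, dATP; Signal: Rh110 fluorescence intensity; Schedule: 30 min compound preincubation, 50 min activation, room temperature; Reagent: cytochrome c trigger plus (Z-DEVD)2-Rh110 caspase-3 substrate.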
TDP2 absorb – blocks human TDP2 phosphodiesterase activity; AID 720702; actives 0.34% (n = 370,000); recombinant TDP2, T5PNP hydrolysis, p-nitrophenol absorbance 415 nm; O95551; inhibition, % at 12.8 µM;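 active means inhibition above the mean of all tested compounds plus 3 SD, set per campaign, cut at about 25% in these data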
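test system = human TDP2 enzyme | input = TDP2 enzyme at 120 nM final | medium = 50 mM Tris-HCl pH 7.5 with Mg2+, KCl, DTT, BSA | also added = T5PNP substrate, 5 mM | times = 2 h at 37 °C | technique = epi absorbance | benchmarks = high control without enzyme, low control DMSO plus TDP2 | replication = each compound tested once, singlicate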
PAD4 FP conf – PAD4 (human) inhibition, confirmed; inhibition, % at 6.36 µM; shares compounds with PAD4 inh; actives 28% (n = 1,200); recombinant PAD4, RCA probe fluorescence polarization; AID 488796;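 active means mean inhibition across replicates above the hit cutoff set by the earlier primary screen, cut at about 15% in these data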;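 further: inhibitors block active-site labeling by the probe so polarization falls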
Hits are given with their value; 0 = inactive; - = no result given.

SMILES | PAD4 inh | Fh CTSL1 inh | GSTO1 inh | Apaf1 inhib | TDP2 absorb | PAD4 FP conf
COc1ccc(C(=O)CSc2cc(C)nc3nc(C)nn23)cc1OC | 28.3 | 0 | 0 | 0 | 0 | 25.9
O=C(CCc1nc(-c2ccccc2F)no1)NCCc1ccc(F)cc1 | - | - | - | - | 0 | -
Cc1[nH]n(-c2ccccc2)c(=O)c1C(c1ccccc1[N+](=O)[O-])C(C#N)C#N (stereo not given) | 22.3 | 0 | 0 | 0 | 74.9 | 0
COC(=O)C1=C(C)N(Cc2ccc(F)cc2)C(=S)NC1c1cccc(OC)c1 (stereo not given) | - | - | - | - | 0 | -
COc1cc(N2C(=O)CSC23C(=O)Nc2ccccc23)cc(OC)c1OC (stereo not given) | 15.1 | 0 | 0 | 0 | 0 | 16.4
Cc1c(C(=O)NC(C)CCc2ccccc2)cccc1[N+](=O)[O-] (stereo not given) | 0 | 0 | 0 | 0 | 0 | -
Cc1cc(-c2nnc(SCC(=O)Nc3ccc(F)c(F)c3)n2N)n[nH]1 | 52.3 | 0 | 0 | 0 | 0 | 0
CC(=O)N1CC[n+]2c(-c3ccc(Cl)cc3Cl)csc21 | 16.1 | 0 | 0 | 0 | 0 | 0
C=CCN1C(=O)N/C(=C/c2ccc(N3CCOCC3)o2)C1=O | 0 | 0 | 0 | 0 | 0 | -
O=C1CC(c2ccc(F)cc2)c2cc3c(cc2N1)CCC3 (stereo not given) | 15.5 | 0 | 0 | 0 | 0 | 0
Cc1ccc(-n2sc3ccccc3c2=O)cc1 | 53.4 | 0 | 0 | 0 | 0 | 30.2
CCOc1ccc(C2C3=C(CC(C)(C)CC3=O)N(CC(=O)O)C3=C2C(=O)CC(C)(C)C3)cc1OCC | 0 | 0 | 0 | 0 | 0 | -
C[C@@H]1CN([C@@H](C)CO)C(=O)CCCn2cc(nn2)CO[C@H]1CN(C)C(=O)Nc1ccc(C(F)(F)F)cc1 | - | - | - | - | 0 | -
COc1cccc(CNC(=O)[C@H]2CCCN2C(=O)[C@H]2CCCN2C(=O)c2cccc(Cl)c2)c1 | - | - | - | - | 0 | -
CCc1ccc(C(=O)/C=C2\Sc3ccccc3NC2=O)cc1 | 37.1 | 0 | 0 | 0 | 0 | 41.6
CCO/C(=C/c1sc2ccc(OC)cc2[n+]1CCCS(=O)(=O)[O-])CC | 19.4 | 0 | 0 | 0 | 0 | 0
O=C(Nc1ccc(Cl)cc1)Nc1ccccc1Sc1ncc([N+](=O)[O-])s1 | 21.9 | 0 | 0 | 0 | 0 | 0
O=C1S/C(=C/c2ccc(N3CCOCC3)o2)C(=O)N1Cc1ccc(F)cc1 | 0 | 0 | 0 | 0 | 0 | -
O=c1[nH][nH]c(C(F)(F)F)c1C=Nc1ccccc1 | 0 | 0 | 0 | 0 | 0 | -
COc1ccc(CCNC(=O)COC(=O)c2ccc(C)s2)cc1 | 81.1 | - | - | 0 | 0 | 0
Cn1c(=O)c2c(ncn2CC(=O)Nc2nc(-c3ccccc3Cl)cs2)n(C)c1=O | 90.0 | 0 | 0 | 0 | 0 | 0
CN1CCc2c(sc3c2C(=O)NC(c2cccc(OC(=O)c4cccs4)c2)N3)C1 (stereo not given) | 0 | 0 | 0 | 0 | 0 | -
CCCCCCC(=O)N=Nc1c(O)[nH]c2ccc([N+](=O)[O-])cc12 | 0 | 0 | 0 | 0 | 0 | -
CCN(C(=O)[C@@H](C1CC1)[C@@H](O)c1ccc(C(C)=O)cc1)c1ccccc1 | - | - | - | - | 0 | -
CCN1CCCCC(NC(=O)c2ccc(Cl)cc2Cl)C1=O (stereo not given) | - | - | - | - | 0 | -
SMILES | PAD4 inh | Fh CTSL1 inh | GSTO1 inh | Apaf1 inhib | TDP2 absorb | PAD4 FP conf
CCCn1c(CN2CCN(C(=O)OCC)CC2)nc2cc(NC(=O)CC)ccc21 | 14.9 | 0 | 0 | 0 | 0 | 0
CCN(C(=O)[C@@H](C1CC1)[C@@H](O)c1ccc(Cl)cc1)c1ccccc1 | - | - | - | - | 0 | -
O=S(=O)(NC1=NCCCCC1)c1ccc2sc(NS(=O)(=O)c3ccc4ccccc4c3)nc2c1 | 30.0 | 0 | 0 | 0 | 0 | 22.0
COc1ccc(N)c2c1C(=O)c1ccccc1C2=O | 32.9 | 0 | 0 | - | 0 | 0
Clc1ccc(-c2ccc(C=Nc3ccc(N4CCOCC4)cc3)o2)cc1 | 30.8 | 0 | 0 | 0 | 0 | 0
Cc1noc(C)c1S(=O)(=O)NCc1ccc2c(c1)OCO2 | 25.4 | 0 | 0 | 0 | 0 | 0
CN1C2=N[C@@H](c3ccc4ccccc4c3)CC(=O)N2/C(=C\c2ccccc2)[C@H]1c1ccccc1 | - | - | - | - | 0 | -

Source: PubChem
